SUMO HTRF inh: inhibitors of in vitro SUMOylation cascade, primary screen, biochemical, HTRF, uHTS; inhibition, % at 35 µM; HTRF SUMOylation assay, SAE1/SAE2 + UBC9; 0.36% of 290,000 active; in the data active = inhibition above about 50%, passing the limit was not always enough
Target sequence (P63279 whole entry, looked up): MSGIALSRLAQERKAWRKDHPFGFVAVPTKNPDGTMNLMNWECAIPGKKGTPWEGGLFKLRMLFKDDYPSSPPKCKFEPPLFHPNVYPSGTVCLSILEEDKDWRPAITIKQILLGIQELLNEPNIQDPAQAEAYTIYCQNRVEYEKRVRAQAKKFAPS
UCH37 DUB inh: inhibitors of human UCH37 deubiquitinase, primary screen, biochemical, Ub-AMC cleavage, fluorescence | inhibition, % (concentration not given with the values) | Ubiquitin carboxyl-terminal hydrolase isozyme L5 (Homo sapiens), Q9Y5K5 | 0.33% of 330,000 active | purified proteasome/UCH37;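 active = mean inhibition over replicate wells above about 20%, limit read from the data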;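 note: 0% = compound-free wells with enzyme and 100% = wells lacking proteasome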
Target sequence (Q9Y5K5 whole entry, looked up): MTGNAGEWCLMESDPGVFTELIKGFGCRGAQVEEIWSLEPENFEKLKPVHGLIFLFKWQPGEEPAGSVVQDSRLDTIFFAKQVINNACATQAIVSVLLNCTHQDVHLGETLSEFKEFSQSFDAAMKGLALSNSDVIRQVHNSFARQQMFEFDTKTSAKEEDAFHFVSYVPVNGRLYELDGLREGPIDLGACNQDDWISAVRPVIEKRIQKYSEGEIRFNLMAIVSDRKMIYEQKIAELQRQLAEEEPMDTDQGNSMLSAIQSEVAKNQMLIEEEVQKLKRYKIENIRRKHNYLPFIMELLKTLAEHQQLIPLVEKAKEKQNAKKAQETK
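Material: Human UCH37 enzyme supplied as purified proteasome complex | Schedule: 30 min preincubation with enzyme, 25 min cleavage at room temperature | Detection: AMC fluorescence 355/460 nm | Measure: % inhibition of Ub-AMC cleavage fluorescence | Controls: Wells without proteasome as full block, compound-free enzyme plus substrate as uninhibited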
Neddylation inh: inhibitors of cullin neddylation, primary screen, biochemical, TR-FRET, uHTS, NAE and Ubc12. NEDD8-conjugating enzyme Ubc12 (Homo sapiens) + NEDD8-activating enzyme E1 regulatory …. inhibition, % at 25 µM. AID 651699, 2012. 0.58% of 360,000 active; in the data active = inhibition above about 36%
Fh CTSL1 inh: Fasciola hepatica cathepsin L1 inhibitors, primary screen, counter-screen for PFM18AAP inhibitor project, biochemical, QFRET, fluorogenic peptide substrate; inhibition, % at 5.96 µM; recombinant F. hepatica cathepsin L1, Z-Leu-Arg-MCA fluorescence; AID 1906, 2009; 0.49% of 300,000 active;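 active = inhibition above the mean of all tested compounds plus 3 SD, set per screening campaign, cut at about 17% in these data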;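 note: 0% = plate median of test compound wells and 100% = 1 µM Z-Phe-Ala-diazomethylketone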
The depositor's hits bear a star; / = not tested or not shown. This is a sample that favours compounds with a hit; in the whole collection about 1.4% have one here.

SMILES | SUMO HTRF inh | UCH37 DUB inh | Neddylation inh | Fh CTSL1 inh
CCOc1ccc(/C=C/C(=O)Nc2ccc(C(N)=O)cc2)cc1OC | 20.0 | -130.7 | / | 9.9
COC(=O)c1nn(-c2ccccc2)c(Sc2ccc(C)cc2)c1C=NO | / | -3.1 | / | /
O=C(O)c1ccc2c(c1)C(=O)/C(=C/c1ccccc1)C2=O | 39.3 | 22.0* | -40.6 | -2.4
Cc1ccc(S(=O)(=O)NN=Cc2ccc(Cl)c([N+](=O)[O-])c2)cc1 | / | 4.3 | / | /
NC(=O)c1sc2nc(-c3ccccc3)ccc2c1N | 26.3 | -100.8 | 14.7 | -0.4
COCCN(C(=O)COC(=O)/C=C/c1cccc(OC)c1)c1c(N)n(CC(C)C)c(=O)[nH]c1=O | / | -32.8 | 45.1* | /
CC(OC(=O)c1ccc(=O)n(Cc2ccccc2)n1)C(=O)Nc1cccc(Cl)c1 (stereo not given) | / | 4.4 | 2.8 | 16.8*
COc1ccc2cc(C=NNC(=O)CSCc3ccc([N+](=O)[O-])cc3)c(Cl)nc2c1 | / | 0.9 | / | /
CCOC(=O)c1c2ccccc2[n+]([O-])n1[C@@H](C)C(N)=O | / | 32.3* | -5.1 | 3.5
O=[N+]([O-])c1ccc(N/N=C/c2cccc(O)c2O)c(S(=O)(=O)N2CCOCC2)c1 | 50.9* | / | -17.7 | 1.9
COc1ccc(NC(=O)CN(C)C(=O)/C=C/c2cn(-c3ccccc3)nc2-c2ccc(F)cc2)cc1 | / | 1.1 | 2.6 | 1.3
CC(C)C(C(=O)O)N1C(=O)/C(=C/c2cccn2C)SC1=S (stereo not given) | -1.5 | 24.9* | -55.0 | 6.8
Cc1ccc(NC(=O)COC(=O)C(CC(C)C)N2C(=O)C3CC=CCC3C2=O)c(C)c1 (stereo not given) | -4.6 | 5.7 | 13.8 | 16.9*
O=C(Cc1ccc([N+](=O)[O-])cc1)Nc1ccc2c(c1)C(=O)NC2=O | 19.4 | -6.2 | 18.3 | 8.5
CC(=NOc1cccc(F)n1)c1ccc(Cl)cc1Cl | / | -0.2 | / | /
CCOC(=O)C1=C(C)C(c2ccc(OC)cc2)NC(=S)N1 (stereo not given) | 25.6 | 2.0 | -20.1 | 17.1*
CCC(C)[C@H](NC(=O)NCCC1=CCCCC1)C(=O)OC (stereo not given in full) | -1.4 | 25.0* | 7.0 | -5.1
Cc1c2cnn(CC(=O)Nc3c(F)c(F)cc(F)c3F)c(=O)c2c(C)n1Cc1ccccc1F | 62.0* | -1.7 | 1.4 | 0.7
O=C1/C(=C\c2ccco2)SC(=S)N1c1ccc(O)cc1 | 56.8* | 1.3 | -11.3 | 0.7
O=CN1N=C(c2ccccc2)CC1c1ccc(Cl)cc1 (stereo not given) | 10.9 | / | 3.3 | 1.5
CCOC(=O)CSc1nnc([C@H](Cc2ccccc2)NC(=O)OC(C)(C)C)o1 | 3.1 | 4.7 | -1.6 | -0.7
CC(C)c1ccc(O)c(NC(=O)c2ncn[nH]2)c1 | 12.1 | 2.6 | -5.0 | 16.8*
CN(C1=C(NC(=O)c2ccccc2)C(=O)c2ccccc2C1=O)C1CCS(=O)(=O)C1 (stereo not given) | 40.6 | 48.9* | -37.3 | 21.6*
COc1ccc(CN2CC(C(=O)NCCCN3CCCCCC3)CC2=O)cc1 (stereo not given) | -6.5 | 0.8 | -7.2 | -0.4
COc1cc(C=NNC(=O)c2ccncc2)ccc1OC(=O)c1ccco1 | / | 5.2 | / | /
SMILES | SUMO HTRF inh | UCH37 DUB inh | Neddylation inh | Fh CTSL1 inh
CCOC(=O)c1cnc2nc(NCc3ccc(OC)c(OC)c3)[nH]n2c1=O | 17.6 | 1.2 | 10.4 | 20.0*
COc1cccc(C=NNc2nnc(C)n2N)c1OCc1ccccc1Cl | / | 2.6 | / | /
NC(=NOCC(=O)Nc1ccccc1)c1nonc1N | / | 1.2 | / | /
CC1=NN(c2ccc(C)cc2)C(=O)/C1=C\c1ccc(Br)s1 | 76.1* | 7.5 | -1.8 | -2.8
O=C(O)CN1C(=O)/C(=C\c2cc(Br)ccc2OCc2ccccc2F)SC1=S | 25.1 | 24.1* | -13.9 | 2.7
CCCCC/C=C\C[C@H](O)/C=C/c1cccc(C[C@H](O)CCCCO)n1 | 7.8 | 0.2 | 8.9 | 40.6*
NC(=O)c1ccsc1NC(=O)c1ccc(S(=O)(=O)N2CCCCC2)cc1 | 6.9 | -63.3 | 7.8 | 37.2*
O=C(O)c1nnn(-c2ccc(F)cc2F)c1-c1ccccc1 | 8.7 | -0.5 | -5.7 | -0.5
CC[C@@H](C)[C@H](NC(=O)OC(C)(C)C)c1nnc(S(=O)(=O)Cc2cc(C)ccc2C)o1 | 15.9 | -0.8 | 9.1 | 76.3*
COc1cccc(C(=O)NCC(=O)NN=C(C)/C=C/c2ccccc2)c1 | / | 4.9 | / | /
COc1ccc(CN=Cc2c(O)[nH]c3ccccc23)cc1 | 9.8 | 8.2 | -24.1 | 21.0*
O=C1C(=O)N(Cc2ccccc2)C(=O)N1CCN1C(=O)c2ccccc2C1=O | -1.8 | 0.0 | -24.9 | -0.1
O=C(NN1C(=O)/C(=C/C=C/c2ccco2)SC1=S)c1ccncc1 | / | 12.0 | 15.7 | 3.9
Cc1nn2cc(-c3ccccc3)nc2[nH]c1=O | 68.3* | -88.9 | / | 0.7
CCCCN(CC)C(=O)c1cc2cc3ccc(OC)cc3nc2o1 | 13.2 | -330.8 | 56.4* | 9.8
CC(=NNC(=O)C1CC1)c1ccccc1Br | / | 5.9 | / | /
COc1ccc(S(=O)(=O)N2CCCCC2)cc1NC(=O)CCc1nc2ccccc2c(=O)[nH]1 | / | 1.0 | 0.1 | 28.4*
CC(C)[C@H](NC(=O)c1ccccc1)C(=O)OCC(=O)c1ccc(S(=O)(=O)N2CCCCC2)cc1 | / | / | 3.7 | 34.7*
Cc1ccc(NC(=O)c2sc3nc4c(c(-c5ccco5)c3c2N)CCC4)cc1 | 20.9 | -0.4 | 1.8 | 5.2
COC(=O)NN=Cc1cc([N+](=O)[O-])cc(Br)c1O | / | 4.8 | / | /
CC(=NNC(=O)C1CCCC1)c1ccc(Cl)cc1Cl | / | 3.4 | / | /
COc1ccc(CCNC(=O)CS(=O)(=O)c2cn(CC(=O)N(C(C)C)C(C)C)c3ccccc23)cc1OC | 1.6 | -0.3 | 11.8 | 16.9*
Cc1cc(C[n+]2ccccc2)c2nsnc2c1 | 11.5 | -64.9 | 45.3* | -0.9
O=C(CN1C(=O)c2ccccc2C1=O)NC1CCS(=O)(=O)C1 (stereo not given) | / | / | 8.0 | /
O=C(Nc1ccc2nsnc2c1)c1cccs1 | 42.8 | -8.9 | 37.5 | 0.9
SMILES | SUMO HTRF inh | UCH37 DUB inh | Neddylation inh | Fh CTSL1 inh
Cn1cccc1/C=C1\SC(=S)N(Nc2ccccc2)C1=O | 14.9 | 4.3 | -67.0 | 7.7
Nc1nc2ccccc2n1N=Cc1ccc([N+](=O)[O-])s1 | / | 4.4 | / | /
Cc1cc(=O)[nH]c(NN=C/C=C/c2ccccc2)n1 | / | 7.7 | / | /
Cc1ccc(Cn2ccc(=O)c(OCc3c(Cl)cccc3Cl)c2C)cc1 | -15.2 | 24.9* | -10.9 | 0.8
COc1ccc(CN2CC(C(=O)NCCCN3CCOCC3)CC2=O)cc1 (stereo not given) | -0.6 | -3.7 | -0.6 | 20.7*
COc1cc2c(cc1OC)-c1cc3ccc4c(c3c[n+]1CC2)OCO4 | / | -13.8 | -58.2 | 51.5*
CCC(C)[C@H](N)c1nnc(SCC(=O)Nc2ccc(C)cc2C)o1 (stereo not given in full) | 0.8 | -1.3 | -0.2 | 31.7*
CC(Sc1nnc(-c2cccnc2)n1N)C(=O)N1CCOCC1 (stereo not given) | / | 1.5 | -5.1 | 2.2
COC(OC)C1Nc2ccccc2C(=O)N1c1ccc(F)cc1 (stereo not given) | / | -88.4 | 43.4* | /

Screens (PubChem)
